In ChEMBL document CHEMBL1138476 (J Med Chem, 2009):
≈ marks a conversion by molar mass, not a printed value. Calls of active or inactive are those of the source. No cut-off for these calls is given here.

Experiments:
Canis familiaris [1] = test: Effect on respiratory function in spontaneously breathing mongrel dog assessed as change in minute volume at 5 mg/kg after intravenous infusion for 15 mins (RVb= -4.7+/-3.4 %); format: functional, Canis lupus familiaris
Canis familiaris [2] = test: Effect on respiratory function in spontaneously breathing mongrel dog assessed as change in heart rate at 5 mg/kg after intravenous infusion for 30 mins (RVb= -0.9+/-3.8 %); format: functional, Canis lupus familiaris
Canis familiaris [3] = test: Effect on respiratory function in spontaneously breathing mongrel dog assessed as change in heart rate at 5 mg/kg after intravenous infusion for 60 mins (RVb= -0.9+/-5.8 %); format: functional, Canis lupus familiaris
Rattus norvegicus [4] = test: Toxicity in rat assessed as time spent on rotarod at 30 mg/kg, po after 1 hr by rotarod test; format: organism-based; set-up: dose 30 mg/kg, route oral; conditions: in vivo
In short: (§1)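 Rats, n = 8 per dose, dosed po in 0.25% Methocel 1 h before testing, at 0, 1.0, 3.0, 10, 30 and 100 mg/kg. Read-out is time on rotorod (s), mean ± SEM, compared with the vehicle (zero-dose) group.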

Rattus norvegicus [5] = test: Anxiolytic activity in rat assessed as decrease in latency to exit dark chamber at 10 mg/kg, po by defensive withdrawal test relative to untreated control; format: functional; set-up: scale not given: the % may be the effect or the level left
In short: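 Rat defensive withdrawal: latency to leave the dark chamber and explore the open field, maximum 900 s. Dosed orally in 0.25% Methocel 60 min before testing; n = 8 per dose, mean ± SEM. Analysed by Kruskal–Wallis followed by Mann–Whitney U against vehicle.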

Rattus norvegicus [6] = test: Anxiolytic activity in rat assessed as increase in time spent on open arm at 18 mg/kg, po by elevated plus-maze test; format: functional, organism-based; set-up: dose 18 mg/kg
In short: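 Rat elevated plus maze: percent of test time spent in the open arms. Oral dosing in 0.25% Methocel 60 min before testing; n = 12 per dose, mean ± SEM. Analysed by ANOVA followed by Fisher's LSD comparisons against vehicle.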

[7] = Plasma concentration in spontaneously breathing dog at 5 mg/kg, iv after 15 mins; format: ADME, organism-based, Canis lupus familiaris; set-up: dose 5 mg/kg, route intravenous
In short: (§2)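 Spontaneously breathing, barbiturate-anesthetized mongrel dogs (n = 4) infused iv at 5.0 mg/kg over 6 min. Total pooled plasma concentrations taken at 6, 15, 30 and 60 min.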

[8] = Plasma concentration in spontaneously breathing dog at 5 mg/kg, iv after 6 mins; format: ADME, organism-based, Canis lupus familiaris; set-up: dose 5 mg/kg, route intravenous; in short: as §2
Canis familiaris [9] = test: Effect on respiratory function in spontaneously breathing mongrel dog assessed as change in tidal volume at 5 mg/kg after intravenous infusion for 6 mins (RVb= 5.8+/-3.8 %); format: functional, Canis lupus familiaris
[10] = Clearance in chimpanzee at 0.5 mg/kg, iv; format: ADME, organism-based, Pan troglodytes; set-up: dose 0.5 mg/kg, route intravenous; conditions: in vivo
In short: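 Chimpanzee PK. Oral: 1 mg/kg in two alert animals, given as a 1 mg/mL suspension in 50–50 (v/v) 0.5% methylcellulose/Tang orange juice with 1% Tween-80. IV: 0.5 mg/kg in one animal in 10% DMAC, 70% propylene glycol and deionized water, infused over 10 min (0.2 mL/kg). EDTA blood was taken predose and at 2–96 h; iv sampling added 6, 15 and 30 min.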

Canis familiaris [11] = test: Effect on respiratory function in spontaneously breathing mongrel dog assessed as change in peak expiratory flow at 5 mg/kg after intravenous infusion for 60 mins (RVb= 0.4+/-6.7 %); format: functional, Canis lupus familiaris
Rattus norvegicus [12] = test: Toxicity in rat assessed as time spent on rotarod at 10 mg/kg, po after 1 hr by rotarod test; format: organism-based; set-up: dose 10 mg/kg, route oral; conditions: in vivo; in short: as §1
Rattus norvegicus [13] = test: Toxicity in rat assessed as time spent on rotarod at 100 mg/kg, po after 1 hr by rotarod test; format: organism-based; set-up: dose 100 mg/kg, route oral; conditions: in vivo
In short: (§3)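 Rats (N = 8 per dose) dosed po in 0.25% Methocel 1 h before rotorod testing. Time on rotorod in s, given as mean ± SEM against a vehicle (zero dose) group.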

[14] = Oral bioavailability in rat at 5 mg/kg; format: ADME, organism-based; conditions: in vivo
In short: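 Rats (n = 3) were dosed at 1 mg/kg iv in 10% DMAC, 70% propylene glycol and deionized water, and at 5 mg/kg po in 0.5% methylcellulose.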

Canis familiaris [15] = test: Effect on respiratory function in spontaneously breathing mongrel dog assessed as change in pulmonary compliance at 5 mg/kg after intravenous infusion for 15 mins (RVb= 0.8+/-2.0 %); format: functional, Canis lupus familiaris
[16] = Solubility in 0.01 N HCl at pH 2.5; format: physicochemical
Rattus norvegicus [17] = test: Toxicity in rat assessed as total distance traveled at 100 mg/kg, po after 1 hr by spontaneous locomotor test; format: organism-based; set-up: dose 100 mg/kg, route oral; conditions: in vivo
In short: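 Rat spontaneous locomotor activity test with oral dosing in 0.25% Methocel 1 h before testing, at doses up to 100 mg/kg. Values are mean ± SEM, with N rats per group, compared with the vehicle (zero-dose) group.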

[18] = Cmax in rat at 5 mg/kg, po; format: ADME, organism-based; set-up: dose 5 mg/kg, route oral; conditions: in vivo
In short: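 Rats (n = 3) received 1 mg/kg iv in 10% DMAC, 70% propylene glycol and deionized water, or 5 mg/kg orally in 0.5% methylcellulose.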

Rattus norvegicus [19] = test: Effect on acute renal function in rat assessed as change in urine protein level per 100 gm body weight at 30 mg/kg, po (RVb= 12.0+/-2.4 mg/dl); format: functional
Rattus norvegicus [20] = test: Toxicity in rat assessed as time spent on rotarod at 3 mg/kg, po after 1 hr by rotarod test; format: organism-based; set-up: dose 3 mg/kg, route oral; conditions: in vivo; in short: as §1
Rattus norvegicus [21] = test: Effect on acute renal function in rat assessed as change in glucose level in urine per 100 gm body weight at 30 mg/kg, po (RVb= 9.9+/-1.9 mg/dl); format: functional
Canis familiaris [22] = test: Effect on respiratory function in spontaneously breathing mongrel dog assessed as change in tidal volume at 5 mg/kg after intravenous infusion for 60 mins (RVb= 13.0+/-10.3 %); format: functional, Canis lupus familiaris
Canis familiaris [23] = test: Effect on respiratory function in spontaneously breathing mongrel dog assessed as change in mean arterial pressure at 5 mg/kg after intravenous infusion for 6 mins (RVb= 1.5+/-0.9 %); format: functional, Canis lupus familiaris, Artery
Rattus norvegicus [24] = test: Toxicity in rat assessed as time spent on rotarod at 1 mg/kg, po after 1 hr by rotarod test; format: organism-based; set-up: dose 1 mg/kg, route oral; conditions: in vivo; in short: as §3
Rattus norvegicus [25] = test: Effect on acute renal function in rat assessed as change in urine urea level per 100 gm body weight at 30 mg/kg, po (RVb= 321+/-62 mg/dl); format: functional
Canis familiaris [26] = test: Effect on respiratory function in spontaneously breathing mongrel dog assessed as change in minute volume at 5 mg/kg after intravenous infusion for 6 mins (RVb= -3.6+/-7.5 %); format: functional, Canis lupus familiaris

concentration at 0.25 h [7]: 835 nM
concentration at 0.1 h [8]: 1790 nM
clearance [10]: 2 mL/min/kg
bioavailability [14]: 40%
solubility [16]: 16.3 mg/mL (≈ 47.9 mM)
Cmax [18]: 1260 nM
SMILES: CC[C@@H](C)Nc1nc(C)nc2c(-c3ccc(OC)nc3C)c(C)nn12 [PEXACERFONT]
Activity (Canis familiaris [1]): 0.6%
Activity (Canis familiaris [2]): -2.5%
Activity (Canis familiaris [3]): -2.3%
Time (Rattus norvegicus [4]): 157 s
Activity (Rattus norvegicus [5]): 65%
Activity (Rattus norvegicus [6]): Active
Activity (Canis familiaris [9]): -3.5%
Activity (Canis familiaris [11]): 7.5%
Time (Rattus norvegicus [12]): 158 s
Time (Rattus norvegicus [13]): 121 s
Activity (Canis familiaris [15]): -2.2%
Activity (Rattus norvegicus [17]): 4041 cm
Activity (Rattus norvegicus [19]): 6.6 mg/dL
Time (Rattus norvegicus [20]): 162 s
Activity (Rattus norvegicus [21]): 4.4 mg/dL
Activity (Canis familiaris [22]): 11.5%
Activity (Canis familiaris [23]): 3.8%
Time (Rattus norvegicus [24]): 133 s
Activity (Rattus norvegicus [25]): 166 mg/dL
Activity (Canis familiaris [26]): 28.1%
